In the library only some 4.1% were active in any assay of this set; here they are far more common.
hERG rescue – compounds protecting human hERG from proarrhythmic drug block; CHO-hERG, FluxOR thallium flux, dofetilide IC70 present; 310,000 compounds, 0.51% hits; AID 1511; Q12809; activation (rescue from dofetilide block), less the hit threshold, % at 10 µM;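 active = activation above the mean of controls blocked by dofetilide plus 5 SD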;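 note: thallium influx through hERG after potassium depolarization seen as dye fluorescence rise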
KCC2 mod – modulators of human KCC2 chloride dependent transport. Q9H2X9. KCC2 cells, thallium flux FluoZin-2 fluorescence. B-score of Tl+ flux slope (higher = more flux/activation; lower = inhibition) at 10 µM. 190,000 compounds, 2.2% hits;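 active = thallium flux slope and its plate-corrected score both differing from the plate sample mean at a set confidence after two filtering rounds, in either direction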;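 note: slope of fluorescence scaled to starting intensity during 10 to 20 s after thallium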
KCNQ1 block – inhibitors of human KCNQ1 potassium channel; CHO-K1 KCNQ1, FluxOR thallium flux fluorescence; stronger effect = higher value; 310,000 compounds, 1.3% hits; B-score at 10 µM;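 active = compounds whose thallium flux B-score, printed positive for inhibition, exceeds three library SD while starting fluorescence stays within three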;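 note: channel opened by potassium depolarization with thallium stimulus after 20 min compound exposure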
Target sequence (P51787 whole entry, looked up): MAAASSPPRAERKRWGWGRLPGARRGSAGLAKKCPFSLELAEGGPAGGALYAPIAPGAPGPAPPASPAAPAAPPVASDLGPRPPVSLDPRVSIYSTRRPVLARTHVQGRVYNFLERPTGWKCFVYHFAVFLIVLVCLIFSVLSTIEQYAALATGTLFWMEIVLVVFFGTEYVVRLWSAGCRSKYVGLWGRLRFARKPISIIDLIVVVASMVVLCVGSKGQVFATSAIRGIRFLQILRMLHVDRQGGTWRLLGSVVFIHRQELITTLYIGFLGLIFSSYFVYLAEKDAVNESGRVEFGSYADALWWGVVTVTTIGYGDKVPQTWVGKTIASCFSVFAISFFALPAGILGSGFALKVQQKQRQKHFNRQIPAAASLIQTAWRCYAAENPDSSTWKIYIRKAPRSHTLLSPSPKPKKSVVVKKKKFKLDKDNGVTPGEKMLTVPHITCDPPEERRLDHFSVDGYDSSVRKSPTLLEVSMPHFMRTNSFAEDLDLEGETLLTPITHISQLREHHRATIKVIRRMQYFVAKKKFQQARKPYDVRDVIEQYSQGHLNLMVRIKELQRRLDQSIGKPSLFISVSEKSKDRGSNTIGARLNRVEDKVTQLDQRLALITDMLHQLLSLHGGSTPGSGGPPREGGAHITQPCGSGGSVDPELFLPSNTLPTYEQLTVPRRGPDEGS
KCNQ1 pot – potentiators or activators of human KCNQ1 potassium channel; CHO-K1 KCNQ1, thallium flux FluxOR fluorescence; stronger effect = higher value; B-score at 10 µM; 310,000 compounds, 0.35% hits;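 active = fluorescence ratio B-score, a plate-corrected score, at least three library SD, with initial intensity B-score within 5 SD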
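Medium – assay buffer, equal DMSO in all wells · Material – CHO-K1 cell line with stable KCNQ1 potassium channel expression · Signal – kinetic FluxOR thallium fluorescence, 10-s 1-Hz baseline, 110-s post-stimulus read · Compound – single concentration per compound, DMSO matched to controls · Schedule – 37 °C overnight plating, 90-min dark dye load, 20-min compound pretreatment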
KCNK3 block – human KCNK3 channel inhibition, primary screen. O14649. CHO-KCNK3 thallium flux, FluxOR fluorescence; stronger effect = lower value. AID 602410. B-score at 10 µM. 340,000 compounds, 0.84% hits;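 active = B-score under library mean minus 4 SD, starting fluorescence ratio at most library mean plus 5 SD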;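 note: more negative B-score means stronger inhibition of thallium flux through KCNK3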
KCNK9 inh – inhibitors of human KCNK9 two-pore domain potassium channel. HEK293 KCNK9, FluxOR thallium flux fluorescence; stronger effect = lower value. B-score at 10 µM. 310,000 compounds, 1.2% hits. AID 488922;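 active = ratio B-score over 3 SD below the library mean, with starting fluorescence within 5 SD of its mean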;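 note: negative B-score means less thallium flux so channel inhibition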
KCNK3 confirm – human KCNK3 channel inhibition, confirmation assay. AID 651638. shares compounds with KCNK3 block. 2,400 compounds, 99% hits. CHO-KCNK3 thallium flux, FluxOR fluorescence; 0% buffer, 100% carvedilol maximal block. ratio percent of control, % at 10 µM;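 active = ratio percent of control, averaged over triplicates, above buffer control mean plus 5 SD, cut at about 64% in these data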;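 note: ratio is the fluorescence rise from min to max over baseline after thallium stimulus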
KCNK3 uninduced – activity in cells without induced KCNK3 expression | shares compounds with KCNK3 block | non-induced KCNK3 parental cells, FluxOR thallium flux; stronger effect = lower value | thallium flux ratio (lower = more inhibition) at 10 µM | 2,400 compounds, 40% hits | AID 651747;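 active = thallium flux ratio, averaged over three wells, more than 5 SD below the buffer control mean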;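 note: host cells are CHO cells without KCNK3 induction; ratio is peak minus trough fluorescence over baseline then normalized to buffer controls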
An asterisk follows results filed as active; i = inactive; . = no result shown.

SMILES	hERG rescue	KCC2 mod	KCNQ1 block	KCNQ1 pot	KCNK3 block	KCNK9 inh	KCNK3 confirm	KCNK3 uninduced
Cc1ccc(S(=O)(=O)N(C)CC(O)Cn2c3ccccc3c3ccccc32)cc1 (stereo not drawn)	1	0.8	i	i	i	i	.	.
O=C1c2c(Cl)c(Cl)c(Cl)c(Cl)c2C(=O)N1c1nccs1	.	.	.	.	i	.	.	.
Cc1cc(C(C#N)c2ccccc2F)n2ncnc2n1 (stereo not drawn)	-4	-0.95	i	i	i	i	.	.
COc1ccccc1/C=N/NC(=O)CSc1ccc2ccccc2n1	-7	.	i	i	-11*	i	114*	i
Cc1ccc(NC(=O)Cc2nc(-c3c[nH]c(C(=O)N4CCCC4)c3)cs2)c(C)c1	.	.	.	.	i	.	.	.
CN(C(=O)Nc1ccc(Cl)cc1Cl)[C@H]1c2cc(Br)ccc2OC[C@H]1CO	-10	-1.3	i	i	-8.9*	i	100*	i
CCN(CC)S(=O)(=O)c1ccc(C(=O)NCC2CCCCC2)cc1	-16	.	i	i	i	i	.	.
O=C(Nc1ccccc1Oc1ccccc1)c1ccccc1F	-12	-0.057	i	i	i	i	.	.
CCc1c(C)nc2cc(-c3ccc(OC)c(OC)c3)nn2c1N1CCCC1	-2	.	i	i	-9.6*	i	109*	i
Cc1ccc(N(CCC#N)C(=O)CSc2nnc3ccccn23)cc1	.	.	.	.	i	.	.	.
COc1ccc(C(=O)OCC(=O)c2ccc(Br)s2)c(OC)c1	-17	.	i	i	i	i	.	.
O=C(Cc1cccs1)NNC(=S)NCc1ccc(Cl)cc1	-6	-1.5	i	i	-11*	-7.7*	77*	i
Cc1ccc2nc(-c3ccccc3)cc(C(=O)N(C)CC(=O)Nc3ccccc3Br)c2c1	-19	.	i	i	-14*	i	110*	i
COCCN(Cc1nc2ccccc2c(=O)[nH]1)C(=O)COc1c(C)cc(Cl)cc1C	.	.	.	.	i	.	.	.
Cc1cc2nc3n(c2cc1C)CC1CC(C(=O)NCc2ccccc2)N(C)C31 (stereo not drawn)	-10	.	i	i	i	i	.	.
Cc1cc(C)cc(NC(=O)c2cccc3c2C(=O)N(C2CCCCC2)C3)c1	-7	.	i	i	-9.3*	i	107*	i
CCCCCCCCCCCCN1[C@@H](CC(=O)OC)c2cc(C(F)(F)F)ccc2S1(=O)=O	-3	.	i	i	i	i	.	.
O=C1/C(=C\c2ccc(O)cc2)SC(=S)N1/N=C/c1ccc(O)cc1	-17	.	7*	i	-8.8*	i	109*	0.15*
O=[N+]([O-])c1cccc(-c2ccc(/C=N/NC(=S)Nc3ccccc3)o2)c1	-8	0.5	i	i	i	i	.	.
CC(C)n1cc(-c2ccc(Cl)cc2)cc(C#N)c1=O	0	-1.2	i	i	-10*	i	107*	i
CCOC(=O)c1c(NC(=O)CSc2nnc(CNc3ccc(Cl)cc3)o2)sc(C)c1C	-12	-0.057	i	i	-9.6*	i	90*	i
CCOC(=O)c1ccccc1NC(=O)c1ccc2c(SCC(=O)O)c3c(nc2c1)CCCC3	-36	.	i	i	-9.7*	i	123*	i
CCOc1ccc(-n2c(SCC(=O)NC)nnc2-c2ccco2)cc1	-5	.	i	i	i	i	.	.
O=C(c1ccc2[nH]c(=O)c(=O)[nH]c2c1)N1CCN(c2ccccc2)CC1	-5	.	i	i	i	i	.	.
C=CCn1c(SCc2csc(C)n2)nc2sc3c(c2c1=O)CCCC3	-9	.	i	i	-8.9*	i	122*	0.14*
SMILES	hERG rescue	KCC2 mod	KCNQ1 block	KCNQ1 pot	KCNK3 block	KCNK9 inh	KCNK3 confirm	KCNK3 uninduced
Oc1ccccc1-c1csc(-c2ccccc2)n1	-9	0.02	i	i	-9.1*	-6.6*	115*	0.14*
Cc1ccc2nc(NC(=O)c3ccco3)sc2c1	-13	-1.6	i	i	i	i	.	.
O=[N+]([O-])c1ccc(O)c(C2CCCCC2)c1	.	.	.	.	-11*	.	127*	0.14*
CN(CCC#N)Cc1cc(=O)oc2ccc3ccccc3c12	-6	-0.86	i	i	i	i	.	.
O=C(CN1C(=O)NC2(CCCc3ccccc32)C1=O)c1ccc(F)c(F)c1 (stereo not drawn)	.	.	.	.	i	.	.	.
Cc1ccc(-c2nc(CC(=O)Nc3cccc(S(=O)(=O)NC4=NCCC4)c3)cs2)cc1	.	.	.	.	i	.	.	.
COc1ccc(S(=O)(=O)Oc2ccc3cccc(N)c3c2)cc1	-9	.	i	i	-9.1*	i	101*	i
CCn1c(O)c(/C=N/N=C/c2ccccc2)c2ccc(C3=NNC(=O)CC3)cc21	-22	-0.49	i	i	-8.9*	i	131*	0.12*
O=C(Nc1ccc(Cl)cn1)c1ccc2ccccc2n1	-7	-0.0055	i	i	-8.7*	i	93*	i
Cc1c(C(=O)Nc2ccc(Cl)cc2)c2ccccn2c1CCc1ccncc1	-7	-0.17	i	i	-9.7*	i	109*	0.14*
O=C(c1c[nH]c(C(=O)C(Cl)(Cl)Cl)c1)c1ccc(F)cc1Cl	-15	1.1	i	8*	-11*	i	88*	i
COc1cccc(C(=O)NNC(=O)c2ccc3ccccc3c2O)c1	-17	.	i	i	i	i	.	.
COc1ccccc1CNS(=O)(=O)c1ccc(N2CCCC2)cc1Br	.	.	.	.	i	.	.	.
COCCN1C(=O)c2ccc(C(=O)Nc3nccs3)cc2C1=O	-4	0.065	i	i	i	i	.	.
CCN1C(=O)Cc2cc(S(=O)(=O)NCCc3ccccc3)ccc21	-7	.	i	i	i	i	.	.
Cn1ncc(Cl)c1C(=O)Nc1cccc(Cl)c1	-5	1.1	i	i	i	i	.	.
Cc1cccn2c(=O)c(/C=C(\C#N)C(N)=O)c(N3CCN(c4cccc(Cl)c4)CC3)nc12	-5	.	i	i	-10*	-7.2*	102*	i
COCCN(CCOC)c1nc(-c2ccc(Cl)cc2)nc2ccccc12	-6	.	i	i	-9.2*	-7.6*	128*	i
CC(C)(CNC(=O)c1ccc([N+](=O)[O-])c(Cl)c1)CNC(=O)c1ccc([N+](=O)[O-])c(Cl)c1	-20	-0.9	i	i	-9.8*	-7.9*	131*	0.15*
COc1ccc(Cl)cc1S(=O)(=O)Nc1ncn[nH]1	-7	.	i	i	i	i	.	.
O=C(c1cc(COc2ccc3ncccc3c2)on1)N1CCCC1	-11	.	i	i	i	i	.	.

Screening data from PubChem.
